Screening data as filed in PubChem.
This is a sample that favours compounds with a hit; in the whole collection about 2.5% have one here.
SENP8 block-1: blocks the human protease SENP8 | purified SENP8, Z-RLRGG-aminoluciferin cleavage, luminescence | inhibition, % at 10 µM | 1.2% of 330,000 active; in the data active means inhibition above about 50%
SENP7 inh: blocks the human protease SENP7. 1.5% of 330,000 active. inhibition, % at 5 µM. recombinant SENP7, Z-RLRGG-aminoluciferin luminescence, 40 min. Q9BQF6;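 active means inhibition above about 50% at the single test dose, limit read from the data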;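 further: plate controls were DMSO with enzyme for no effect and no enzyme buffer wells for full effect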
Target sequence (Q9BQF6 706-1050 limits assumed): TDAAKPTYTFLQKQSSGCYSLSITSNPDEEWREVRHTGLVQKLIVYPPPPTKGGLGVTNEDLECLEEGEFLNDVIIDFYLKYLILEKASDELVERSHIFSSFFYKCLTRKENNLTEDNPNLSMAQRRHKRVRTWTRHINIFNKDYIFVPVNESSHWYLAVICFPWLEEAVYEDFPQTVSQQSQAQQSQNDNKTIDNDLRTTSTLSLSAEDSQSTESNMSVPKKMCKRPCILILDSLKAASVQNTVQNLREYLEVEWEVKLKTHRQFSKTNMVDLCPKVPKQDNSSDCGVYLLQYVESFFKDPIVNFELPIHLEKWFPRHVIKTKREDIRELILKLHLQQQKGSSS
SENP8 block-2: inhibitors of human SENP8 protease; 0.64% of 360,000 active; AID 602440; recombinant SENP8, Nedd8 substrate fluorescence; inhibition, % at 20 µM; in the data active means inhibition mostly above about 40%, no sharp cut-off; inactive means mostly below about 27%
SENP6 inh: inhibitors of human SENP6 protease | Q9GZR1 | Recombinant SENP6 catalytic domain, aminoluciferin luminescence | inhibition, % at 10 µM | 1.8% of 330,000 active | AID 2599;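 active means inhibition above about 50% at the single tested dose, limit read from the data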;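 further: plate controls were DMSO wells with enzyme for no effect and DMSO wells lacking enzyme for full effect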
SENP1 FRET inh: blocks the human SENP1 SUMO protease catalytic domain. Q9P0U3. recombinant SENP1 catalytic domain, CyPet-SUMO1-YPet FRET cleavage. 0.21% of 360,000 active. inhibition, % at 10 µM. AID 624204;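 active means inhibition at least 30% at 10 µM, raw YFP signal under a set limit, fluorescence ratio 0.5 to 1.5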;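 further: 0% = enzyme with DMSO and 100% = no enzyme wells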
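System: Recombinant human SENP1 catalytic domain, His6-tagged | Incubation: Enzyme reaction for 50 min at room temperature, dark | Medium: Tris pH 8 with BME, BSA, NP40 and catalase | Also added: 25 nM SUMO1 FRET substrate | Compound: 10 µM single point, 0.5% DMSO | Measured by: FRET fluorescence in CFP and YFP emission channels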
SENP8 confirm: human SENP8 inhibition, confirmed; shares compounds with SENP7 inh; Recombinant SENP8, Z-RLRGG-aminoluciferin luminescence, 60 min; inhibition, % at 12.5 µM; 40% of 6,200 active; AID 488912;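 active means mean inhibition across replicates above about 50%, limit read from the data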
SENP6 conf: confirmation of human SENP6 protease inhibitors. shares compounds with SENP7 inh. recombinant SENP6, Z-RLRGG-aminoluciferin luminescence. inhibition, % at 12.5 µM. 58% of 6,200 active. AID 488915
SENP7 conf: human SENP7 inhibition, confirmed | shares compounds with SENP7 inh | recombinant SENP7, Z-RLRGG-aminoluciferin luminescence, 40 min | inhibition, % at 12.5 µM | 69% of 6,200 active
Casp3 SENP sel: caspase-3 inhibition (SENP selectivity assay); shares compounds with SENP7 inh; purified caspase-3, Z-DEVD-aminoluciferin luminescence, 60 min; inhibition, % at 12.5 µM; 60% of 6,200 active;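 active means mean inhibition above about 50%, limit read from the data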;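 further: plate controls were enzyme with DMSO for no effect and wells without caspase-3 for full effect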
Target sequence (P42574 28-227 limits assumed): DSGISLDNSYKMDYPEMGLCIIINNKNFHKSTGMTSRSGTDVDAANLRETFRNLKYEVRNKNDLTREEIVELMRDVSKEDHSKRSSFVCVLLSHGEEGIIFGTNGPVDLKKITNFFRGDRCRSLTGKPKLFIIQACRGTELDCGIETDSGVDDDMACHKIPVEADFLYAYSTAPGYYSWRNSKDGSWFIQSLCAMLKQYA
Luc interf: luminescence interference (SENP counter-screen); shares compounds with SENP7 inh; Pre-incubated SENP8/Z-RLRGG-aminoluciferin, luciferase luminescence interference; inhibition, % at 12.5 µM; 39% of 6,200 active;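 active means mean inhibition above about 50% when retested at one dose, limit read from the data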;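 further: plate controls were DMSO wells with completed reaction for no effect and substrate without enzyme for full effect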
An asterisk follows results filed as active; / = not tested or not shown.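 How the source made its calls, unless noted: active means mean inhibition above about 50% in the one-dose retest (limit read from the data); inactive means the rest.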

SMILES	SENP8 block-1	SENP7 inh	SENP8 block-2	SENP6 inh	SENP1 FRET inh	SENP8 confirm	SENP6 conf	SENP7 conf	Casp3 SENP sel	Luc interf
Cc1ccc(NC(=O)CSc2ncn(-c3ccccc3)n2)cc1C	-11	-6	17	-31	3	/	/	/	/	/
c1ccc2nc(-c3nccs3)ccc2c1	-8	17	-137	2	0	/	/	/	/	/
Cc1cc(OCC(=O)NCc2ccccn2)c2c(C)cc(=O)oc2c1	-15	8	-332	5	-1	/	/	/	/	/
O=C(N/N=C/c1c[nH]c2ccccc12)c1ccc2c(c1)OCCO2	31	48	-116	54*	-1	45	43	77*	55*	60*
Oc1ccccc1/C=N/NC1=NCCCCC1	-9	-9	-112	3	-43	/	/	/	/	/
Cc1cc(/C=C2\Cc3ccccc3C2=O)c(C)n1-c1ccccc1	65*	5	-393	48	-29	46	91*	97*	68*	14
CS(=O)(=O)Nc1cccc(S(=O)(=O)N2CCN(C(=O)c3ccccc3)CC2)c1	-6	8	23	-8	2	/	/	/	/	/
O=C(Nc1ccc(O)cc1C(=O)O)c1cccs1	40	41	11	50*	3	52*	49	82*	79*	61*
COc1ccc(C2C(C(=O)O)c3ccccc3C(=O)N2Cc2ccco2)cc1 (centres undefined)	5	7	22	-20	0	/	/	/	/	/
O=c1cc(-c2ccccc2)oc2ccc(O)cc12	37	56*	-30	66*	2	54*	51*	82*	66*	71*
COc1ccc(/C(N)=N/OC(=O)C2CCCCC2)cc1	26	68*	-11	27	0	-17	10	61*	17	18
O=S(=O)(Nc1ccc(-c2nc3cccnc3s2)cc1)c1cccs1	22	29	-393	65*	-31	21	14	19	31	6
N/C(=N\OC(=O)c1ccc2ccccc2c1)c1ccccc1Cl	68*	78*	0	73*	1	82*	81*	94*	71*	83*
CCc1ccc2oc(-c3ccc(NC(C)=O)cc3)nc2c1	72*	78*	-446	75*	1	44	79*	96*	33	18
CCN(CC)C(=O)C1=C(C)N(CCC2=CCCCC2)C(=O)C(CC(=O)NC(c2ccccc2)c2ccccc2)C1 (centres undefined)	/	/	-1	/	-2	/	/	/	/	/
O=C(O)c1ccc(SCc2ccccc2)nc1	56*	-1	9	76*	2	7	72*	92*	91*	80*
CC(C)n1nccc1N(Cc1ccc(Br)cc1)S(=O)(=O)c1ccccc1	6	1	7	-14	-2	/	/	/	/	/
COc1ccc(N2CCN(c3cncc(C)n3)CC2)cc1	/	/	-18	/	0	/	/	/	/	/
Cc1ccc(-c2csc(NC(=O)/C=C/c3ccco3)c2C(=O)O)cc1	89*	72*	2	86*	-26	68*	97*	101*	96*	67*
COc1ccc(-c2[nH]n(-c3ccc([N+](=O)[O-])cc3)c(=O)c2C=NCCN2CCNCC2)cc1	3	0	/	13	/	/	/	/	/	/
Cc1ccccc1-c1cc(-c2ccccc2O)n[nH]1	71*	83*	16	84*	0	86*	85*	94*	42	62*
Cc1nc(-c2ccc(Cl)cc2)sc1C(=O)O	85*	77*	1	81*	2	95*	95*	101*	88*	93*
Cc1ccc(C2CCN(C(=O)Nc3ccc(F)cc3)C2)cc1 (centres undefined)	-5	4	12	61*	2	9	1	13	18	12
COc1ccc(CN2CCC(n3nccc3NC(=O)CCc3ccccc3)CC2)c(C)c1C	-18	-18	16	-3	0	/	/	/	/	/
C(=N\Nc1nc2ccccc2[nH]1)/c1cccs1	59*	62*	-24	86*	-1	57*	54*	67*	52*	65*
SMILES	SENP8 block-1	SENP7 inh	SENP8 block-2	SENP6 inh	SENP1 FRET inh	SENP8 confirm	SENP6 conf	SENP7 conf	Casp3 SENP sel	Luc interf
CCc1sc(C(=O)N2CCc3ccccc32)cc1C	93*	97*	8	96*	2	96*	97*	102*	95*	86*
C=CCNC(=S)NNC(=O)c1ccccc1OCC	2	-5	22	-10	3	/	/	/	/	/
CCC(N=c1cc(-c2ccc(OC)c(OC)c2)oc2ccc(C)cc12)C(=O)O (centres undefined)	-4	-2	-409	7	-45	/	/	/	/	/
NC(=O)c1nsc(C(=O)N(CCc2ccccc2)C(C(=O)NC2CCCC2)c2ccco2)c1N (centres undefined)	-11	4	-271	-5	-22	/	/	/	/	/
Cc1cccc(COC(=O)C(Cc2ccccc2)NC(N)=O)c1 (centres undefined)	1	-1	11	-1	-1	/	/	/	/	/
CC(=O)Nc1cccc(C(=O)OCC(=O)c2ccccc2Cl)c1	47	61*	13	-3	2	72*	39	89*	70*	74*
Clc1ccc(-c2nnc(-c3ccco3)o2)cc1	52*	73*	-188	63*	3	36	41	59*	54*	0
CC1CCN(C2=C(NS(=O)(=O)c3ccc(Br)cc3)C(=O)c3ccccc3C2=O)CC1	29	27	26	55*	-1	9	14	-2	15	0
Cc1ccc(NC(=O)c2cc(S(=O)(=O)N3CCCCC3)c[nH]2)cc1Cl	/	/	10	/	-1	/	/	/	/	/
CCN(CC(=O)Nc1ccccc1C(F)(F)F)CC(=O)c1[nH]c(C)c(C(C)=O)c1C	/	/	12	/	0	/	/	/	/	/
O=C1/C(=C/c2cccc(F)c2)Oc2cc(O)ccc21	36	47	-256	52*	-19	70*	64*	81*	44	34
CCOC(=O)c1sc(-c2ccccc2)nc1C	12	23	15	31	2	/	/	/	/	/
CC1CCC(C(C)C)C(NC(=O)c2ccncc2)C1 (centres undefined)	/	/	19	/	0	/	/	/	/	/
CCOC(=O)C(=O)N(C)c1c(CC)nc2c(OCc3ccc(OC(F)F)cc3)cccn12	/	/	23	/	-1	/	/	/	/	/
O=C(O)c1cc(-c2ccc(O)cc2)nc2ccccc12	3	-1	/	9	/	/	/	/	/	/
